Tests used:
Details in all cases: stereoisomer not certain
OR10G2 (Homo sapiens) = target: T1, OR10G2 (Homo sapiens) (UniProt Q8NGC3)
T1 sequence (whole entry): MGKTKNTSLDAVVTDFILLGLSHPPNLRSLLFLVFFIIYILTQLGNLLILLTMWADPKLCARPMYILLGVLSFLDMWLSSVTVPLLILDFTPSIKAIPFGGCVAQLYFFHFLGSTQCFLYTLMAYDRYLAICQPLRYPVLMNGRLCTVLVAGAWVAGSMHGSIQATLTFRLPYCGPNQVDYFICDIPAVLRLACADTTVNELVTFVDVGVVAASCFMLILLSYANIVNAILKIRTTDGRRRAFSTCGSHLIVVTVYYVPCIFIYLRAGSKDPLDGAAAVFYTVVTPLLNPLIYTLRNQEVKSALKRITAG
In short: (§1)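 Each entry records the cell line, G-protein, co-transfected protein and tags used. Methods varied with the source, often transient luciferase assays in mammalian cell lines. A receptor–molecule pair is called responsive (active) if the original authors judged its signal statistically different from baseline and non-responsive (inactive) otherwise.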

OR10G3 (Homo sapiens) = target: T2, OR10G3 (Homo sapiens) (UniProt Q8NGC4)
T2 sequence (whole entry): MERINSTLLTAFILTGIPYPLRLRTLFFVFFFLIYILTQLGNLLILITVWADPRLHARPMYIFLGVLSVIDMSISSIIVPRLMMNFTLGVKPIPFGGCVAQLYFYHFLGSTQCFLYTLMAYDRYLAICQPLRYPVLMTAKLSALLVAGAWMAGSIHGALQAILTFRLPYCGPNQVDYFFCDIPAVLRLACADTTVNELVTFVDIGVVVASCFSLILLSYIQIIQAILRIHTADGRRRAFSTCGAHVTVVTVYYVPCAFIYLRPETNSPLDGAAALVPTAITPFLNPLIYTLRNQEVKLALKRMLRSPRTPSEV
In short: as §1

OR10G4 (Homo sapiens) = target: T3, OR10G4 (Homo sapiens) (UniProt Q8NGN3)
T3 sequence (whole entry): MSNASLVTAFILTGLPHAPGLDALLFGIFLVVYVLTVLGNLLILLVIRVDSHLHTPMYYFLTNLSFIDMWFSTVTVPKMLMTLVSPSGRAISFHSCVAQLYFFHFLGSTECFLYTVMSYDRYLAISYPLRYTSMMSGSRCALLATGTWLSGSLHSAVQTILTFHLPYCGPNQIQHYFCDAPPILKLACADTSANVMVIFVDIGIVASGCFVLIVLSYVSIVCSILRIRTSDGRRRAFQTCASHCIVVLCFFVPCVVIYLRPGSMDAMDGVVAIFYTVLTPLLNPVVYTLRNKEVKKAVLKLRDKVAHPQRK
In short: as §1

OR10G6 (Homo sapiens) = target: T4, OR10G6 (Homo sapiens) (UniProt Q8NH81)
T4 sequence (whole entry): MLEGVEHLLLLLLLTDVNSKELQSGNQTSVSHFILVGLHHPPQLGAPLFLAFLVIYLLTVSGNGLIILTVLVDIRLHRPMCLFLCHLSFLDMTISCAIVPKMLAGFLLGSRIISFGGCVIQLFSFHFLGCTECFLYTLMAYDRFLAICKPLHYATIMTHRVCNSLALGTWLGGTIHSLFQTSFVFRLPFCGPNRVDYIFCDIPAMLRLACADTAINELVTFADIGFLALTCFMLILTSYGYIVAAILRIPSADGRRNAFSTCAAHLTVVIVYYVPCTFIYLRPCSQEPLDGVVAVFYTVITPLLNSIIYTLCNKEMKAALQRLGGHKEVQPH
In short: as §1

OR10G7 (Homo sapiens) = target: T5, OR10G7 (Homo sapiens) (UniProt Q8NGN6)
T5 sequence (whole entry): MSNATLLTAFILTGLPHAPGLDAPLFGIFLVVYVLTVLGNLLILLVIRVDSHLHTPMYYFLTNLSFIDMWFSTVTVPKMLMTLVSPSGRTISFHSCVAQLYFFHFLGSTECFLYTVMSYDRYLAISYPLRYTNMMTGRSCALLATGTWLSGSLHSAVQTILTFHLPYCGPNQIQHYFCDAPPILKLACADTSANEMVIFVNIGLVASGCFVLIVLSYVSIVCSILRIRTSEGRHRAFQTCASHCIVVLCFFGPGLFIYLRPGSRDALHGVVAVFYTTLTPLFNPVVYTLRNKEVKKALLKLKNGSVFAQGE
In short: as §1

OR10G8 (Homo sapiens) = target: T6, OR10G8 (Homo sapiens) (UniProt Q8NGN5)
T6 sequence (whole entry): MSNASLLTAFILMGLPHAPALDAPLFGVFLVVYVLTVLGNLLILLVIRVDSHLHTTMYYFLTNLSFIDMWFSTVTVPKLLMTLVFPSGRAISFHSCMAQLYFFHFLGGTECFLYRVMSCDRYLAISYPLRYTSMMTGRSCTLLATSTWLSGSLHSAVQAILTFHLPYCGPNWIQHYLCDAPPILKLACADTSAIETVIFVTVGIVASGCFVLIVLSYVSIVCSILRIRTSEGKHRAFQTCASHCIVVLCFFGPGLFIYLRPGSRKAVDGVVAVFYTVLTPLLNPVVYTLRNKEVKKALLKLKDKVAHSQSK
In short: as §1

OR10G9 (Homo sapiens) = target: T7, OR10G9 (Homo sapiens) (UniProt Q8NGN4)
T7 sequence (whole entry): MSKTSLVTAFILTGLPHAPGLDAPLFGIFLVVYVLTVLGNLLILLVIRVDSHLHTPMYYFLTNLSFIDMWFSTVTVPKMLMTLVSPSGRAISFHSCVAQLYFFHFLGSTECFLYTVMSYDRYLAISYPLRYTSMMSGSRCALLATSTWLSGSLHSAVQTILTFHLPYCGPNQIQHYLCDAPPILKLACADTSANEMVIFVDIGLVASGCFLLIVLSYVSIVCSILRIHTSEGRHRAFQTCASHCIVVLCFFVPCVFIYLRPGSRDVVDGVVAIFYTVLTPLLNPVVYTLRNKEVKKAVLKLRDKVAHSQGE
In short: as §1

OR10H1 (Homo sapiens) = target: T8, OR10H1 (Homo sapiens) (UniProt Q9Y4A9)
T8 sequence (whole entry): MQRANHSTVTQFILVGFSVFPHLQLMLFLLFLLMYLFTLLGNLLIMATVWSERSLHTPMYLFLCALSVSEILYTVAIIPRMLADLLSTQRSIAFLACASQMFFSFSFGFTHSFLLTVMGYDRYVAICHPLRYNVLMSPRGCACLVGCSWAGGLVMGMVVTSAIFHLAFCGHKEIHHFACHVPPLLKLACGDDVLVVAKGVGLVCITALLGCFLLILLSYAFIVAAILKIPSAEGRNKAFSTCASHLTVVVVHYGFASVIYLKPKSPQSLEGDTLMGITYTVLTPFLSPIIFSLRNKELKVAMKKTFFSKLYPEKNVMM
In short: as §1

OR10H2 (Homo sapiens) = target: T9, OR10H2 (Homo sapiens) (UniProt O60403)
T9 sequence (whole entry): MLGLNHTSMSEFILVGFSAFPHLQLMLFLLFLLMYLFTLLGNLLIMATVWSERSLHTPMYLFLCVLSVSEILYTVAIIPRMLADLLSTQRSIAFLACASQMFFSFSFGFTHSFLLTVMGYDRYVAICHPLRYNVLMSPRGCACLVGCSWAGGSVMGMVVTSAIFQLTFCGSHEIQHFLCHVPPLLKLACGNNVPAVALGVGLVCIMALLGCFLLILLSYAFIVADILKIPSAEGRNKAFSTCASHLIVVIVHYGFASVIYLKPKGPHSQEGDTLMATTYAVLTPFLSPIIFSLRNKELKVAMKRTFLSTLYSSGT
In short: as §1

OR10H3 (Homo sapiens) = target: T10, OR10H3 (Homo sapiens) (UniProt O60404)
T10 sequence (whole entry): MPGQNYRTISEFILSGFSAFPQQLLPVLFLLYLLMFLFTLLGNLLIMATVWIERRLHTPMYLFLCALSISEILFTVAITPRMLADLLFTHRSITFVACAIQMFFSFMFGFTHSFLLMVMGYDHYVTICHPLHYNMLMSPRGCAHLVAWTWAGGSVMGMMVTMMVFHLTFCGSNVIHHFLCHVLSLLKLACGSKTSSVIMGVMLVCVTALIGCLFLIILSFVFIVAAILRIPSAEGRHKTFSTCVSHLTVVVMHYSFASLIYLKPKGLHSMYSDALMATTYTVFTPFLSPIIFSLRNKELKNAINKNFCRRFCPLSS
In short: as §1

OR10H4 (Homo sapiens) = target: T11, OR10H4 (Homo sapiens) (UniProt Q8NGA5)
T11 sequence (whole entry): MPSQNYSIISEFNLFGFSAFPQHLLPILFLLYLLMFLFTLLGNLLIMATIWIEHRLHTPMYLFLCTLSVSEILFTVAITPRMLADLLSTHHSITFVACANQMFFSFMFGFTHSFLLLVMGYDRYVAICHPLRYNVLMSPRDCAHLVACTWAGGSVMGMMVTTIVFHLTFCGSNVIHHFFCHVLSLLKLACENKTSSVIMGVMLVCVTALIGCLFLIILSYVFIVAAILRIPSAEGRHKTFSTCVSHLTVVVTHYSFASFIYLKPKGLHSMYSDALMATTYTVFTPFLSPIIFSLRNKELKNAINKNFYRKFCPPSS
In short: as §1

OR10H5 (Homo sapiens) = target: T12, OR10H5 (Homo sapiens) (UniProt Q8NGA6)
T12 sequence (whole entry): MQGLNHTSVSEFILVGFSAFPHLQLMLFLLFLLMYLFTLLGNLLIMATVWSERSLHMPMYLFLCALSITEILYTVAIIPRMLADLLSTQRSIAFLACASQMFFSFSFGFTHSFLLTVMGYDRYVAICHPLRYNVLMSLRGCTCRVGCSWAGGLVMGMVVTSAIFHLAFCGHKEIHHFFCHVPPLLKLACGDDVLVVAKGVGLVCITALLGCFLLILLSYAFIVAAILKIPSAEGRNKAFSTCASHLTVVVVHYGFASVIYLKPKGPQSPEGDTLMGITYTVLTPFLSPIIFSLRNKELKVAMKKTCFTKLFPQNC
In short: as §1

OR10J1 (Homo sapiens) = target: T13, OR10J1 (Homo sapiens) (UniProt P30954)
T13 sequence (whole entry): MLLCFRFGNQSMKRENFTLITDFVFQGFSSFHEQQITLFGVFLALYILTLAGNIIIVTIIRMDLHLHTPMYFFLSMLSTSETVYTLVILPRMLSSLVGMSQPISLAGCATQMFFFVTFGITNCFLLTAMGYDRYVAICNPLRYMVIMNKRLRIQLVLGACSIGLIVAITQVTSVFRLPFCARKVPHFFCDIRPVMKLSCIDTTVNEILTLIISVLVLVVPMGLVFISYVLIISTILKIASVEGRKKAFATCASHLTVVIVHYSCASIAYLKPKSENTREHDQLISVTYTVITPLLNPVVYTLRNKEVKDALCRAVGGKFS
In short: as §1

OR10J3 (Homo sapiens) = target: T14, OR10J3 (Homo sapiens) (UniProt Q5JRS4)
T14 sequence (whole entry): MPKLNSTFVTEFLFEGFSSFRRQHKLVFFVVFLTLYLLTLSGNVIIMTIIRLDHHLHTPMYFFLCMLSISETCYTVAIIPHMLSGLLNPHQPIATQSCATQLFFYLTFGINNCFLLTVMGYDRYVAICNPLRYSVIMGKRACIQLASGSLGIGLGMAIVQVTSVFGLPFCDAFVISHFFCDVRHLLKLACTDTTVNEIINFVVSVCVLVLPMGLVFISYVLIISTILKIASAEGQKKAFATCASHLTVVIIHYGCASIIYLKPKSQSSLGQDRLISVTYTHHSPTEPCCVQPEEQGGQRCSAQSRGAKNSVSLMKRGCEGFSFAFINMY
In short: as §1

OR10J5 (Homo sapiens) = target: T15, OR10J5 (Homo sapiens) (UniProt Q8NHC4)
T15 sequence (whole entry): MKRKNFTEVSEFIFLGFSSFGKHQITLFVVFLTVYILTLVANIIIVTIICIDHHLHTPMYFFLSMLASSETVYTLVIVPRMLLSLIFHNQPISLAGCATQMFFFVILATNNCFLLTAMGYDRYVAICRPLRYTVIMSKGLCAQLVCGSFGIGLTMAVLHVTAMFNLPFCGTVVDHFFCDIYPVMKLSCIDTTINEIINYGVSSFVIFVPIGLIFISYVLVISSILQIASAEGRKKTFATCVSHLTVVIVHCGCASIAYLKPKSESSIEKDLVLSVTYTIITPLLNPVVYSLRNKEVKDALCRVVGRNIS
In short: as §1

OR10K1 (Homo sapiens) = target: T16, OR10K1 (Homo sapiens) (UniProt Q8NGX5)
T16 sequence (whole entry): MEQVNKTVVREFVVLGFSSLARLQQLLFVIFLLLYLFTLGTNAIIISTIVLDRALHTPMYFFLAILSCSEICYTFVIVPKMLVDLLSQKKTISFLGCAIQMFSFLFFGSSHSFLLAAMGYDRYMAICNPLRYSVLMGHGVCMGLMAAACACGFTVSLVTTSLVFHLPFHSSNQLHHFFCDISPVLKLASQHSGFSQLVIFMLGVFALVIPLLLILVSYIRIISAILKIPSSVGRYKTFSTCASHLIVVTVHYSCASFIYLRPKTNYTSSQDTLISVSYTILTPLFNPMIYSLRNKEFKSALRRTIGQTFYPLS
In short: as §1

OR10P1 (Homo sapiens) = target: T17, OR10P1 (Homo sapiens) (UniProt Q8NGE3)
T17 sequence (whole entry): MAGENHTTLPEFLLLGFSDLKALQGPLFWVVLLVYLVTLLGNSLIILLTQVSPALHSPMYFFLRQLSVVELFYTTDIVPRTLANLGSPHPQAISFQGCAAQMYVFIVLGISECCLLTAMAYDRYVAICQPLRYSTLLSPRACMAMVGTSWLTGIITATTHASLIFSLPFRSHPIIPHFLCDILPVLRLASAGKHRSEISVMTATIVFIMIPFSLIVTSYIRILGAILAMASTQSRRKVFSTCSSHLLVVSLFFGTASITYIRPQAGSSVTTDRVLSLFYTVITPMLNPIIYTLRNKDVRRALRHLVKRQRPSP
In short: as §1

OR10Q1 (Homo sapiens) = target: T18, OR10Q1 (Homo sapiens) (UniProt Q8NGQ4)
T18 sequence (whole entry): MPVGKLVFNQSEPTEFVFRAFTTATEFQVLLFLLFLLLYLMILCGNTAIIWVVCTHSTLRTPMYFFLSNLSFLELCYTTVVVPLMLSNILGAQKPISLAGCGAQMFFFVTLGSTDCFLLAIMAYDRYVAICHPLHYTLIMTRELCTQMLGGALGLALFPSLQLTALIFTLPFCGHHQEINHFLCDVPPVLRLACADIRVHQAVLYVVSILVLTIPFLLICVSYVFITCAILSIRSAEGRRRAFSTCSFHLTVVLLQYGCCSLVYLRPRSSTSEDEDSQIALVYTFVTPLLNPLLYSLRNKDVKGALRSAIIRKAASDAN
In short: as §1

Measured: odorant receptor agonist call

CCCCCCC=CCCC=O
inactive: OR10G2 (Homo sapiens) | OR10G3 (Homo sapiens) | OR10G4 (Homo sapiens) | OR10G6 (Homo sapiens) | OR10G7 (Homo sapiens) | OR10G8 (Homo sapiens) | OR10G9 (Homo sapiens) | OR10H1 (Homo sapiens) | OR10H2 (Homo sapiens) | OR10H3 (Homo sapiens) | OR10H4 (Homo sapiens) | OR10H5 (Homo sapiens) | OR10J1 (Homo sapiens) | OR10J3 (Homo sapiens) | OR10J5 (Homo sapiens) | OR10K1 (Homo sapiens) | OR10P1 (Homo sapiens) | OR10Q1 (Homo sapiens)
